According to ChEMBL document CHEMBL1149072, “Cytotoxic constituents of Baccharis gaudichaudiana” (1994):
Converted amounts (≈) assume the structure as drawn.

Tests used:
Format in all cases: functional
[1] = Cytotoxicity against human BC1 cells; settings: read-out: ED50 (the source's name)
Summary of the method: (§1)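 These human cancer cell lines were established from primary tumors at the authors' institution. Cytotoxicity was assessed in 96-well microtiter plates by a previously described protocol and expressed as ED50 in µg/ml.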

Col2 = experiment: Cytotoxicity against human Col2 cells; settings: read-out: ED50 (the source's name); summary of the method: as §1
HT-1080 = experiment: Cytotoxicity against human HT1080 cells; settings: read-out: ED50 (the source's name)
Summary of the method: (§2)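 The cell lines came from ATCC. Cytotoxicity was run in 96-well microtiter plates by a previously described method and reported as ED50 in µg/ml.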

KB = experiment: Cytotoxicity against human KB cells; settings: read-out: ED50 (the source's name); summary of the method: as §2
[2] = Cytotoxicity against human KBV1 cells; settings: KB-V1, read-out: ED50 (the source's name)
Summary of the method: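 The KB-V1 line is multidrug resistant. It was derived from KB cells by extended exposure to sublethal vinblastine. It was tested in 96-well microtiter plates by a previously described method, with ED50 in µg/ml as the read-out.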

Lu1 = experiment: Cytotoxicity against human Lu1 cells; settings: read-out: ED50 (the source's name); summary of the method: as §1
SK-MEL-2 = experiment: Cytotoxicity against human SK-MEL-2 cells; settings: read-out: ED50 (the source's name)
P388 = experiment: Cytotoxicity against mouse P388 cells; settings: read-out: ED50 (the source's name); summary of the method: as §2

| Structure (SMILES) | EC50 [1] | EC50 (Col2) | EC50 (HT-1080) | EC50 (KB) | EC50 [2] | EC50 (Lu1) | EC50 (SK-MEL-2) | EC50 (P388) |
| --- | --- | --- | --- | --- | --- | --- | --- | --- |
| O=c1cc(-c2ccc(O)cc2)oc2cc(O)cc(O)c12 [APIGENIN] | > 20 µg/mL | 19.3 µg/mL (≈ 71.4 µM) | 12.2 µg/mL (≈ 45.1 µM) | > 20 µg/mL | 16.8 µg/mL (≈ 62.2 µM) | 14 µg/mL (≈ 51.8 µM) | 13.6 µg/mL (≈ 50.3 µM) | 12.2 µg/mL (≈ 45.1 µM) |
| CC(=O)O[C@@H]1C=C2C(=O)OC[C@]23CC[C@@H](C)[C@](C)(CCC2=CC(=O)OC2)C3C1 (stereo partly drawn) [ARTICULIN ACETATE] | > 20 µg/mL | > 20 µg/mL | > 20 µg/mL | > 20 µg/mL | > 20 µg/mL | > 20 µg/mL | > 20 µg/mL | 1.7 µg/mL |
| C[C@H]1CC=C2C(CO)(CO)CCC[C@]2(C)C1CC[C@@H](CCO)COC(=O)/C=C/c1ccc(O)cc1 (stereo partly drawn) [GUADICHAUDOL C] | 19 µg/mL (≈ 39 µM) | 19.3 µg/mL (≈ 39.7 µM) | 12.4 µg/mL (≈ 25.5 µM) | > 20 µg/mL | 4.7 µg/mL (≈ 9.66 µM) | 13.1 µg/mL (≈ 26.9 µM) | 11.2 µg/mL (≈ 23 µM) | 2.4 µg/mL (≈ 4.93 µM) |
| C[C@@H]1CC[C@@]23COC(=O)[C@H]2C[C@@H](O)C=C3[C@@]1(C)CCc1ccoc1 [GUADICHAUDONE] | > 20 µg/mL | > 20 µg/mL | > 20 µg/mL | > 20 µg/mL | > 20 µg/mL | > 20 µg/mL | > 20 µg/mL | 11.7 µg/mL (≈ 35.4 µM) |
| COc1c(O)cc2oc(-c3ccc(O)cc3)cc(=O)c2c1O [HISPIDULIN] | 19 µg/mL (≈ 63.3 µM) | > 20 µg/mL | 5.2 µg/mL (≈ 17.3 µM) | 5.6 µg/mL (≈ 18.7 µM) | 2.8 µg/mL (≈ 9.33 µM) | 17.6 µg/mL (≈ 58.6 µM) | 11.5 µg/mL (≈ 38.3 µM) | 0.8 µg/mL (≈ 2.66 µM) |
| C=C1CC[C@@H]2[C@H]([C@H]3[C@H]1CC[C@]3(C)O)C2(C)C [SPATHULENOL] | > 20 µg/mL | > 20 µg/mL | > 20 µg/mL | > 20 µg/mL | > 20 µg/mL | > 20 µg/mL | 6.3 µg/mL (≈ 28.6 µM) | > 20 µg/mL |
